Bioassay records: PubChem, The Scripps Research Institute Molecular Screening Center
Most compounds without a hit are left out; they make up all but 1.8% or so of the library.
TCR-CD3 inh = human TCR-CD3 binding inhibition | TAMRA-labeled TCR probe fluorescence, biochemical | AID 651800 | inhibition, % at 9.4 µM | 0.37% of 360,000 active; in the data active = inhibition above about 19%;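 also: recombinant mutant TCR 2C K166C tagged with TAMRA read by polarization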
HTRA1 inh = inhibitors of human serine peptidase HTRA1; AID 504803; recombinant HTRA1, FP-rhodamine activity-based probe, fluorescence polarization; 0.5% of 340,000 active; inhibition, % at 5.96 µM; Q92743; in the data active = inhibition above about 36%
Target sequence (Q92743 whole entry, looked up): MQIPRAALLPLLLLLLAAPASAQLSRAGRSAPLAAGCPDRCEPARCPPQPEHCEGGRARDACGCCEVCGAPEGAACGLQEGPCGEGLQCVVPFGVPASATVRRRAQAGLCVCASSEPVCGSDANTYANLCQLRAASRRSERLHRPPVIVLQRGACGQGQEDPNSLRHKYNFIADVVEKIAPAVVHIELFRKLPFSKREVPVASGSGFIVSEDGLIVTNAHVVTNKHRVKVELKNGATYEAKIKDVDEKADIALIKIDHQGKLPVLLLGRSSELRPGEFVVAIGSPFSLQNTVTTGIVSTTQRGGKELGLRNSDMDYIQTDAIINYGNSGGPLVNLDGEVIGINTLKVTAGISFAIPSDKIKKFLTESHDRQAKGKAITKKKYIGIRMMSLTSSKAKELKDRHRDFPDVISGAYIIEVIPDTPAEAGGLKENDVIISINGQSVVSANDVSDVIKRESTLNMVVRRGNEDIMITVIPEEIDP
SIAE primary = inhibitors of human sialic acid acetylesterase SIAE. inhibition, % at 9.66 µM. Q9HAT2. 0.69% of 370,000 active. AID 1053197. SIAE FP-Rh probe binding, fluorescence polarization;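 active = inhibition above a cutoff: mean of compounds within the control limits plus 3 SD of those, cut at about 17% in these data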
Fam108B inh = blocks mouse Fam108B hydrolase in RBBP9 counter-screen. recombinant Fam108B, FP-Rh probe fluorescence polarization. 0.33% of 300,000 active. AID 1947. inhibition, % at 9.51 µM;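 active = inhibition above the screen mean inhibition plus 3 SD, computed separately per campaign, cut at about 18% in these data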;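 also: inhibitors lower polarization as less probe binds the enzyme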
ABHD4 inh = inhibits mouse alpha/beta hydrolase domain 4; 0.54% of 370,000 active; purified mABHD4, FP-Rh probe fluorescence polarization; AID 720543; inhibition, % at 8.92 µM;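 active = inhibition exceeding the mean over every tested compound plus 3 SD, cut at about 30% in these data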
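Material: mouse ABHD4 enzyme, wild type; Benchmarks: S159A mutant high control, sample median low control; Buffer or medium: HEPES pH 7.0, NaCl, Pluronic buffer; Signal: fluorescence polarization; Read-out: percent inhibition of probe binding, normalized to plate controls; Timing: pre-incubation 45 min, probe exposure 60 min, at 25 °C; Dosing: 8.92 µM, single dose.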
PME-1 inh = PME-1 (human) inhibition | inhibition, % at 5.9 µM | AID 2130 | 0.53% of 320,000 active | recombinant PME-1, FP-Rh probe fluorescence polarization | Q9Y570;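 active = inhibition above the campaign mean of all compounds plus 3 SD, cut at about 26% in these data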;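 also: competitive labeling of PME-1 active site by serine hydrolase directed probe; inhibitors block probe labeling so polarization falls and inhibition rises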
mABHD4 conf = confirmation of mouse ABHD4 inhibitors; purified mABHD4, FP-Rh probe fluorescence polarization; inhibition, % at 8.92 µM; 55% of 1,800 active; shares compounds with ABHD4 inh;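 active = mean inhibition across replicates above the hit cutoff set in the primary screen, cut at about 30% in these data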
Of the large screens only hits and unclear results are named; the others gave an inactive call (follow-up assays come after a bar, where shown).

CC/C(C)=N/Nc1nc2c(c(=O)[nH]c(=O)n2C)n1Cc1ccccc1	ABHD4 inh 34.3 | mABHD4 conf inactive
O=C1CCC(C(=O)OCC(=O)c2ccccc2)N1 (configuration not stated)	none
CN(C)c1ccc(-c2nc3ncc(Cl)cc3[nH]2)cc1	none (no result: TCR-CD3 inh, HTRA1 inh, Fam108B inh, PME-1 inh)
COc1cc(Nc2ccc(C(=O)O)cc2[N+](=O)[O-])cc(OC)c1	ABHD4 inh 36 | mABHD4 conf 57
O=C(c1cn(-c2ccccc2)nc1-c1ccc(F)cc1)N1CCOCC1	none
CCOc1cc(S(=O)(=O)n2cc(-c3ccc(F)cc3)c(N)n2)cc(OCC)c1OCC	ABHD4 inh 48.5 | mABHD4 conf 65.5
CCOc1ccc(NC2=CC(=O)C(=O)c3ccccc32)cc1	ABHD4 inh 31.9 (no result: Fam108B inh, PME-1 inh) | mABHD4 conf inactive
O=S(=O)(Nc1ccc(-c2csc(-c3ccccc3)n2)cc1)c1ccc(F)cc1	none
CCN(Cc1ccccc1)c1ccc(/C=N/N=C(N)N)cc1	ABHD4 inh 46.4 | mABHD4 conf 61.9
Cc1ccc(C(=O)O)cc1-c1ccc(/C=C2/NC(=O)N(c3ccccc3)C2=O)o1	ABHD4 inh 46.4 | mABHD4 conf 30.2
Cc1ccc(OC(=S)Nc2ccc(O)cc2)cc1	ABHD4 inh 44.0 | mABHD4 conf inactive
CC1=C(O)C(=O)C(C2=C(O)C(=O)C(C)=C(O)C2=O)=C(O)C1=O	ABHD4 inh 39.8 (no result: Fam108B inh, PME-1 inh) | mABHD4 conf 38.1
Cc1ccc(NCc2cccc(B(O)O)c2)cc1	ABHD4 inh 59 (no result: Fam108B inh, PME-1 inh) | mABHD4 conf 61
CCN(C(=S)NC(=O)C1CC1)c1ccccc1	none
COCCNC(=O)/C(C#N)=C/c1ccc(OCc2ccc(F)cc2)cc1	none
COc1ccc(CN2CCN(Cc3c[nH]c4ccccc34)CC2)c(OC)c1	ABHD4 inh 33.1 (no result: Fam108B inh, PME-1 inh) | mABHD4 conf inactive
CCCCNC(=O)O[C@@H]1C[C@H]2CCCC(=O)N3CC[C@@H](C1)[C@@H]23	none
COC(=O)CCCC1=CC2=CC(=O)C(C)(OC(=O)c3cccs3)C(=O)C2=CN1Cc1ccco1 (configuration not stated)	ABHD4 inh 31.5 | mABHD4 conf inactive
CN(CC(=O)Nc1ccccc1Cl)CC(=O)c1c(N)n(Cc2ccccc2)c(=O)n(C)c1=O	none (no result: Fam108B inh)
CCNc1sc(C(=O)c2cccs2)c(N)c1-c1nc2ccccc2s1	ABHD4 inh 33.0 | mABHD4 conf inactive
O=C(NCCc1c[nH]c2ccccc12)OCc1cn(-c2cccc(C(F)(F)F)c2)nn1	none (no result: TCR-CD3 inh, HTRA1 inh, Fam108B inh, PME-1 inh)
O=C(Nc1ccc(Cl)cc1)C1CCCN1S(=O)(=O)c1cccc2cccnc12 (configuration not stated)	none (no result: TCR-CD3 inh, HTRA1 inh, Fam108B inh, PME-1 inh)
CC(NC(=O)c1ccc(S(=O)(=O)Nc2ccccc2Cl)cc1)c1ccncc1 (configuration not stated)	none (no result: Fam108B inh, PME-1 inh)
Cc1ccc(C)c(OCC(O)CNC2CCCC2)c1 (configuration not stated)	ABHD4 inh 38.5 | mABHD4 conf inactive
Cc1cc(-c2ccc3c(c2)COc2c4ccccc4nn2-3)on1	ABHD4 inh 30.8 | mABHD4 conf inactive
CCOc1ccc(NC(=O)CN(C)C(=O)c2c(C)nn(-c3ccc(F)cc3)c2Cl)cc1OCC	none
Cc1ccc(O)c(C(C)c2c[nH]c3ccccc23)c1 (configuration not stated)	none (no result: TCR-CD3 inh, HTRA1 inh, Fam108B inh, PME-1 inh)
Oc1ccc(N2CCN(Cc3cc4c(cc3Br)OCCO4)CC2)cc1	ABHD4 inh 33.8 | mABHD4 conf inactive
COc1ccc(-n2nc3c(=O)[nH][nH]c3cc2=O)cc1	ABHD4 inh 31.5 | mABHD4 conf 42.1
CCOC(=O)C1CCN(C2=C(NS(=O)(=O)c3ccc(Cl)cc3)C(=O)c3ccccc3C2=O)CC1	ABHD4 inh 40.5 | mABHD4 conf 57.8
CC[C@H]1C=C[C@@H](C(=O)NS(=O)(=O)c2ccc(C)cc2)N(C(C)=O)C1	none (no result: TCR-CD3 inh, HTRA1 inh, Fam108B inh, PME-1 inh)
CN(CCO)c1cccc2c1S(=O)(=O)N(Cc1cn(Cc3cccc(F)c3)nn1)Cc1ccccc1O2	none (no result: TCR-CD3 inh, HTRA1 inh, Fam108B inh, PME-1 inh)
CCOC(=O)c1c(/N=C/c2cccc([N+](=O)[O-])c2O)sc(C)c1C	ABHD4 inh 32.5 | mABHD4 conf inactive
O=C(NNC(=S)NC1CCCCC1)c1sc2ccccc2c1Cl	ABHD4 inh 30.9 | mABHD4 conf inactive
O=C(CSC1=NNC(c2ccccn2)S1)Nc1ccccc1 (configuration not stated)	ABHD4 inh 52.7 | mABHD4 conf inactive
Cc1cccc(Nc2cc(C)c3c(O)cccc3n2)c1C	ABHD4 inh 29.5 | mABHD4 conf 42.4
Cn1cc(CN2CCC(C(O)c3cccs3)CC2)c(-c2ccccc2F)n1 (configuration not stated)	ABHD4 inh 48.2 | mABHD4 conf inactive
CN(Cc1cccs1)C(=O)c1ccc(S(=O)(=O)N2CCCCC2)cc1	none
COc1cccc(-c2nc(NCc3ccccc3)c3ccccc3n2)c1O	none
CCCc1cc(-c2ccc3c(c2)COc2c4ccccc4nn2-3)on1	none
COc1ccc(N2C(=O)c3ccccc3NC2c2ccc(NC(C)=O)cc2)c(OC)c1 (configuration not stated)	none
CC(CSc1nc2ccccc2s1)Cn1c(N2CCCC2)nc2c1c(=O)[nH]c(=O)n2C (configuration not stated)	ABHD4 inh 39 | mABHD4 conf 42
Nc1[nH]n2c(=O)cc(-c3ccccc3)nc2c1N=Nc1ccc(S(N)(=O)=O)cc1	ABHD4 inh 32 | mABHD4 conf 37
CC(C)SCc1cc(N2CCCC2)nc(-c2ccccc2)n1	none
Cn1c(-c2ccsc2)c(-c2cccs2)c2cc(-c3ccc4[nH]ccc4c3)ccc21	none (no result: Fam108B inh)
O=C1C=C(Nc2ccc(F)cc2)c2ccccc2C1=O	none (no result: Fam108B inh)
Cc1ccc(CN2C(=O)N/C(=C\c3ccc(-c4ccc(C(=O)O)cc4C)o3)C2=O)cc1	ABHD4 inh 42.9 | mABHD4 conf 39.7
COc1ccc(OC)c(C2Nc3c(Cl)ccc(C(=O)O)c3C3C=CCC32)c1 (configuration not stated)	ABHD4 inh 46.5 | mABHD4 conf inactive
O=C(c1cc([N+](=O)[O-])ccc1Cl)N1CCN(c2ccc(F)cc2)CC1	none
COC(=O)C1=C(C)N(Cc2ccccc2)C(=NCc2cccc(C(F)(F)F)c2)N[C@H]1c1cccc(F)c1	ABHD4 inh 37.5 | mABHD4 conf 44.0
CCN(C(=O)CN1c2ccccc2CC1C)c1c(N)n(Cc2ccccc2)c(=O)[nH]c1=O (configuration not stated)	none
Cn1c(=O)[nH]c(=O)c2c1nc(SCc1ccccc1Cl)n2CC(N)=O	none
Cc1[nH][nH]c(=O)c1N=Nc1ccc(S(N)(=O)=O)cc1	none (no result: HTRA1 inh)
